Publication PMC6690775 (FEBS letters, 2019)
Where two headings read alike, the source gives them in different places.

How the values were obtained:
[1] = biological target: T1, mortalin-NBD (Homo sapiens, UniProt P38646); assay: ITC binding of modified ADP analogues to mortalin-NBD; conditions: for ΔΗ: binding enthalpy change; for ΔS: binding entropy change
[2] = biological target: T2, Hsc70-NBD (Homo sapiens, UniProt P11142); assay: Competitive inhibition of ATPase activity; type: biochemical
Method in brief: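 PNP/MESG coupling (0.2 U, 0.2 μM, 10 min, 25 °C); ATP at 50 μM final started reaction; A360 read each minute for 60 min, 25 °C; triplicates minus no-enzyme control. IC50 from one-site logIC50 fit of fractional activity; Kiapp from Morrison fit constrained by prior KM.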

[3] = biological target: T3, Hsp70-NBD (Homo sapiens, UniProt P0DMV8); assay: ITC binding of modified ADP analogues to Hsp70-NBD; conditions: for ΔΗ: binding enthalpy change; for ΔS: binding entropy change
T3 sequence (P0DMV8 1-381): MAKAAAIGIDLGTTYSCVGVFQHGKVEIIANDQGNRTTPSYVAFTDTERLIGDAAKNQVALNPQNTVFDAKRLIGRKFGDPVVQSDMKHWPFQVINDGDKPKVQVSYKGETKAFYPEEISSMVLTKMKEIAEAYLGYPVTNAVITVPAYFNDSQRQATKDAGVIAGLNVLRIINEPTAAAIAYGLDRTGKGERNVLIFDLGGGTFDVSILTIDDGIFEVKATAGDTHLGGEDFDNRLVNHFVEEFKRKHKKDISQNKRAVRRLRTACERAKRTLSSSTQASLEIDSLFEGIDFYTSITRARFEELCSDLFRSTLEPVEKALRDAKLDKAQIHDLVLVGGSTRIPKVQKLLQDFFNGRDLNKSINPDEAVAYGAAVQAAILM

[4] = biological target: T3, Hsp70-NBD; assay: Competitive inhibition of ATPase activity; type: biochemical
Method in brief: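 Human Hsp70-NBD (residues 1–381) was expressed in E. coli Rosetta2(DE3) with a TEV-cleaved His6 tag and purified by Ni, size-exclusion and Blue columns. Phosphate release (EnzChek; PNP 0.2 U, MESG 0.2 μM) was measured with inhibitor at 0–3 mM and ATP 50 μM final. A360 was read each minute for 60 min at 25 °C in triplicate, minus no-enzyme control. IC50 came from a one-site logIC50 fit of fractional activity; Kiapp came from a Morrison fit of V0.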

[5] = biological target: T2, Hsc70-NBD; assay: ITC binding of modified ADP analogues to Hsc70-NBD; conditions: for ΔΗ: binding enthalpy change; for ΔS: binding entropy change
[6] = biological target: T1, mortalin-NBD; assay: Competitive inhibition of ATPase activity; type: biochemical; conditions: for inhibition of ATP hydrolysis of mortalin-NBD (in words): compared with ADP
Method in brief: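 Human mortalin-NBD (residues 52–431) was expressed in E. coli Rosetta2(DE3) with a TEV-cleaved His6 tag, then purified by Ni, size-exclusion and Blue columns. Enzyme in binding buffer (HEPES pH 7.8, MgCl2, KCl) was mixed with PNP/MESG and inhibitor at 0–3 mM. ATP was added to 50 μM final, and A360 was read every minute for 60 min at 25 °C, in triplicate, minus no-enzyme control. IC50 came from a one-site logIC50 fit. Kiapp came from a Morrison fit constrained by Et 1 μM, ATP 50 μM and a previously determined KM.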

[7] = biological target: T1, mortalin-NBD; conditions: previously reported; cited from earlier work
[8] = mortalin-NBD, ITC Kd relative to ADP
[9] = read-out: KIapp, mortalin-NBD 1 μM, ATP 50 μM, 25 °C, Morrison fit

T2 sequence (P11142 1-385): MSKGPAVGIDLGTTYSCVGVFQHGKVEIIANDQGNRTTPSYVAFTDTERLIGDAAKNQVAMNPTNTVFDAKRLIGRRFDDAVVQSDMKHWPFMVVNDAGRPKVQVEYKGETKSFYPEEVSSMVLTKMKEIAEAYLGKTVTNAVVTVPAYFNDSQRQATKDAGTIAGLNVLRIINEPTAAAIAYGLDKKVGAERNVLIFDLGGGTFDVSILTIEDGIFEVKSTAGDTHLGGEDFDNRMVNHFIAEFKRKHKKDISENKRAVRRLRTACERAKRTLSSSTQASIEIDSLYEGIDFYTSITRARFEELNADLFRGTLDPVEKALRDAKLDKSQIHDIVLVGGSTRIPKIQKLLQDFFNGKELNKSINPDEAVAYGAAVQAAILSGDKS
T1 sequence (P38646 52-431): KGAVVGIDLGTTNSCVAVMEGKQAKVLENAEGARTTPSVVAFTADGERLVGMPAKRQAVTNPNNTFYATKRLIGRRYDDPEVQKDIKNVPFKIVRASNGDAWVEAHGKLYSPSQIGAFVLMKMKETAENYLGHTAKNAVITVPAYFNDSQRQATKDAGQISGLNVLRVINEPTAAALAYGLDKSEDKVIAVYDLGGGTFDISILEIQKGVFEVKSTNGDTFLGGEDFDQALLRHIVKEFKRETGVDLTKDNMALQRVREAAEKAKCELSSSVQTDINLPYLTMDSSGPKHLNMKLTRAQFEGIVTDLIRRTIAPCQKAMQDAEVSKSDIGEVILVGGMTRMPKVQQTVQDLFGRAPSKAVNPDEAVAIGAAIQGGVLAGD

Compound | Kd [1] | ΔΗ ([1]; ITC, 25 °C, mortalin-NBD) | ΔS ([1]; ITC, 25 °C, mortalin-NBD) | affinity tighter than ADP [1, 8] | IC50 [2] | Ki [2] | Kd [3] | ΔΗ ([3]; ITC, 25 °C, Hsp70-NBD) | ΔS ([3]; ITC, 25 °C, Hsp70-NBD) | IC50 [4] | Ki [4] | Kd [5] | ΔΗ ([5]; ITC, 25 °C, Hsc70-NBD) | ΔS ([5]; ITC, 25 °C, Hsc70-NBD) | IC50 [6] | Ki [6] | inhibition of ATP hydrolysis of mortalin-NBD (in words) [6] | further results
O=P(O)(O)OP(=O)(O)OC[C@H]1O[C@@H](n2cnc3c(NCc4ccccc4)ncnc32)[C@H](O)[C@@H]1O [6-Bn ADP, N6-benzyladenosine-5’-diphosphate] | 3.52 µM | -2.99 ± 0.839 kcal/mol | 61.8 ± 12.1 J/mol·K | ~ 1.5 fold | 1470 µM | 295 ± 67.2 µM | 2.16 µM | -3.941 ± 1.02 kcal/mol | 53.04 ± 14.20 J/mol·K | 2330 µM | 1610 ± 137 µM | 0.159 µM | -4.077 ± 0.0645 kcal/mol | 72.13 ± 2.77 J/mol·K | 119 µM | 86.5 ± 10.3 µM | more effectively compared to ADP | 
O=P(O)(O)OP(=O)(O)OC[C@H]1O[C@@H](n2cnc3c(NCCc4ccccc4)ncnc32)[C@H](O)[C@@H]1O [6-PheEt ADP, N6-(2-phenylethyl)adenosine-5’-diphosphate] | 4.19 µM | -8.1 ± 0.495 kcal/mol | −10.4 ± 5.17 J/mol·K | ~ 1.25 fold | 2100 µM | 445 ± 101 µM | 0.143 µM | -10.8 ± 0.208 kcal/mol | −22.97 ± 3.25 J/mol·K | 3120 µM | 1160 ± 189 µM | 0.237 µM | -4.316 ± 0.022 kcal/mol | 65.31 ± 1.22 J/mol·K | 173 µM | 97.3 ± 9.96 µM | more effectively compared to ADP | 
Nc1nc(Cl)nc2c1ncn2[C@@H]1O[C@H](COP(=O)(O)OP(=O)(O)O)[C@@H](O)[C@H]1O [2-Cl ADP] |  | -4.54 ± 0.172 kcal/mol | 45.4 ± 3.04 J/mol·K | ~ 3 fold |  |  |  |  |  |  |  |  |  |  |  |  | more effectively compared to ADP | Kd ([1]; ITC, 25 °C, mortalin-NBD): 1.77 µM; inhibition of Hsc70-NBD (in words) [2]: no reliably demonstrable inhibition; binding to Hsp70-NBD (in words) ([3]; ITC): did not yield data that could be fitted; inhibition of Hsp70-NBD (in words) [4]: no reliably demonstrable inhibition; binding to Hsc70-NBD (in words) ([5]; ITC): did not yield data that could be fitted; Ki [6, 9]: 45.1 ± 2.42 µM
CSc1nc(N)c2ncn([C@@H]3O[C@H](COP(=O)(O)OP(=O)(O)O)[C@@H](O)[C@H]3O)c2n1 [2-MeS ADP, 2-methylthio-adenosine-5’-diphosphate] | 9.81 µM | -2.96 ± 0.865 kcal/mol | 54.5 ± 16.5 J/mol·K |  |  |  |  |  |  |  |  |  |  |  | 902 µM | 523 ± 98.3 µM |  | decrease in affinity compared to ADP [1, 8]: ~2 fold; inhibition of Hsc70-NBD (in words) [2]: no reliably demonstrable inhibition; binding to Hsp70-NBD (in words) ([3]; ITC): did not yield data that could be fitted; inhibition of Hsp70-NBD (in words) [4]: no reliably demonstrable inhibition; binding to Hsc70-NBD (in words) ([5]; ITC): did not yield data that could be fitted
Cc1cccc(CNc2ncnc3c2ncn3[C@@H]2O[C@H](COP(=O)(O)OP(=O)(O)O)[C@@H](O)[C@H]2O)c1 [6-(3-MeBn) ADP, N6-(3-methylbenzyl)adenosine-5’-diphosphate] | 11.4 µM | -3.13 ± 0.0545 kcal/mol | 50.2 ± 1.73 J/mol·K |  | 8040 µM | 682 ± 179 µM | 0.252 µM | -4.787 ± 0.225 kcal/mol | 58.44 ± 3.96 J/mol·K | 1870 µM | 1300 ± 148 µM | 3.35 µM | -10.22 ± 0.906 kcal/mol | −41.10 ± 12.94 J/mol·K | 1430 µM | 675 ± 99.4 µM |  | 
O=P(O)(O)OP(=O)(O)OC[C@H]1O[C@@H](n2cnc3c(NCc4ccco4)ncnc32)[C@H](O)[C@@H]1O [6-Fu ADP, N6-furfuryladenosine-5’-diphosphate] | 5.84 µM | -5.04 ± 0.277 kcal/mol | 28.7 ± 6.85 J/mol·K |  | 6780 µM | 723 ± 179 µM | 4.27 µM | -2.395 ± 0.562 kcal/mol | 68.77 ± 8.28 J/mol·K | 3240 µM | 1860 ± 172 µM | 8.7 µM | -5.457 ± 0.514 kcal/mol | 19.22 ± 5.06 J/mol·K | 558 µM | 565 ± 49.6 µM |  | 
O=P(O)(O)OP(=O)(O)OC[C@H]1O[C@@H](n2cnc3c(NC4CCCCC4)ncnc32)[C@H](O)[C@@H]1O [6-cHe ADP, N6-cyclohexyladenosine-5’-diphosphate] | 14.1 µM | -5.28 ± 0.0693 kcal/mol | 18.84 ± 0.87 J/mol·K |  | 2230 µM | 622 ± 183 µM | 0.199 µM | -4.967 ± 0.146 kcal/mol | 57.67 ± 0.64 J/mol·K | 2490 µM | 1240 ± 164 µM | 0.357 µM | -6.006 ± 0.562 kcal/mol | 37.74 ± 7.36 J/mol·K | 1600 µM | 733 ± 82.1 µM | weakest inhibition | 
Nc1ncnc2c1ncn2[C@@H]1O[C@H](COP(=O)(O)OP(=O)(O)O)[C@@H](O)[C@H]1O [ADP, reference compound] |  | -6.52 ± 0.308 kcal/mol | 9.36 ± 4.48 J/mol·K |  |  |  |  | -5.731 ± 0.203 kcal/mol | 60.54 ± 3.65 J/mol·K |  |  |  | -7.359 ± 0.022 kcal/mol | 34.19 ± 1.55 J/mol·K |  |  |  | Kd [7]: 5.3 ± 0.106 µM; log IC50 ([2]; Hsc70-NBD, ATP 50 μM, one-site logIC50 fit): 2.734 ± 0.117; Ki ([2]; read-out: KIapp, Hsc70-NBD, ATP 50 μM, Morrison fit, ~ denotes ambiguous data): 239 ± 32.2 µM; Kd ([3]; ITC, 25 °C, Hsp70-NBD): 0.0435 µM; log IC50 ([4]; Hsp70-NBD, ATP 50 μM, one-site logIC50 fit): 2.697 ± 0.091; Ki ([4]; read-out: KIapp, Hsp70-NBD, ATP 50 μM, Morrison fit, ~ denotes ambiguous data): 440 ± 47.8 µM; Kd ([5]; ITC, 25 °C, Hsc70-NBD): 0.0665 µM; Ki [6, 9]: 353 ± 36.2 µM
